Laboratory results as given in ChEMBL document CHEMBL2321840, “Synthesis and structure-activity relationships of indazole arylsulfonamides as allosteric CC-chemokine receptor 4 (CCR4) antagonists” (J Med Chem, 2013).
In brackets after ≈: the same amount, converted by molar mass.

Key:
[1] = Lipophilicity, log D of the compound by chromatographic analysis; assay type: physicochemical
Summary of the method: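 Chromatographic log D measured at pH 7.4.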

[2] = Kinetic solubility of the compound by chemiluminescent nitrogen detection assay; assay type: physicochemical; conditions: for solubility kinetic: read-out: Kinetic_solubility
[3] = Dissociation constant, pKa of the compound; assay type: physicochemical
[4] = molecular target: T1, C-C chemokine receptor type 4 (Homo sapiens, UniProt P51679); experiment: Antagonist activity at human recombinant CCR4 receptor expressed in CHO cell membranes by [35S]GTPgammaS binding assay; assay type: functional
T1 sequence (P51679 whole entry): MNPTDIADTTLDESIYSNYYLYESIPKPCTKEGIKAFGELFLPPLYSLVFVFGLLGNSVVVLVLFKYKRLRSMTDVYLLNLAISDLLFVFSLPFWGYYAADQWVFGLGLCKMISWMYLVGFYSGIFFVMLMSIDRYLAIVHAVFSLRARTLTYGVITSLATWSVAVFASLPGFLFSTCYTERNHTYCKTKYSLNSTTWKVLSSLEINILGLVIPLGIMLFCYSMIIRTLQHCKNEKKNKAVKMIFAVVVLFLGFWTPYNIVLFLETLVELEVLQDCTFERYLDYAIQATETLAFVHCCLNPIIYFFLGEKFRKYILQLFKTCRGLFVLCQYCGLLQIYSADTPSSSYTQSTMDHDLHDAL

[5] = molecular target: T1, C-C chemokine receptor type 4; experiment: Antagonist activity at CCR4 receptor in human whole blood assessed as F-actin polymerization after 30 mins by FACS-based flow cytometric analysis; conditions: for Kb: read-out: pA2 (converted)
[6] = Plasma protein binding in human by equilibrium dialysis technique; assay type: ADME, cell-free; conditions: read-out: PPB (converted)
Summary of the method: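 Rapid equilibrium dialysis in CD rat, beagle dog or human plasma, with compound at a nominal 1 μg/mL; n = 3.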

[7] = Oral bioavailability in Beagle dog at 1 mg/kg; assay type: ADME, organism-based, Canis lupus familiaris; conditions: in vivo
[8] = Volume of distribution at steady state in Beagle dog at 0.5 mg/kg, iv; assay type: ADME, organism-based, Canis lupus familiaris; parameters: dose 0.5 mg/kg, route intravenous; conditions: beagle, in vivo, read-out: Vdss
[9] = Oral bioavailability in CD rat at 1 mg/kg; assay type: ADME, organism-based; conditions: in vivo
Summary of the method: (§1)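 CD rat pharmacokinetics, with compounds given as solutions in DMSO–PEG200–H₂O (5:45:50); one analogue used a 10:40:50 ratio.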

in vivo [10] = conditions: CD, rat, iv, 1 mg/kg
[11] = Volume of distribution at steady state in CD rat at 1 mg/kg, iv and 1 mg/kg, po; assay type: ADME, organism-based; conditions: in vivo, read-out: Vdss; summary of the method: as §1
in vivo [12] = conditions: beagle, dog, iv, 0.5 mg/kg
in vivo [13] = conditions: beagle, dog, iv, 0.5 mg/kg; remark: listed apart in the source
in vivo [14] = conditions: CD, rat, iv, 1 mg/kg; remark: listed apart in the source

Row | Compound | chromatographic logD [1] | solubility kinetic [2] [mg/mL] | pKa [3] | IC50 [4] [µM] | Kb [5] [µM] | also measured
1 | CC(=O)NCc1cccc(Cn2nc(NS(=O)(=O)c3ccc(Cl)s3)c3c(C#N)cccc32)c1 | 2.5 | ≥ 0.155 | 5.4 | 0.316 | – | –
2 | COc1cccc2c1c(NS(=O)(=O)c1ccc(Cl)s1)nn2Cc1cccc(CNC(=O)C2COCCN2C)c1 (single isomer, unassigned; isomer A) | – | – | – | – | – | pA2 [5]: 6.6; Kinetic_solubility [2]: >= 203 ug ml-1; pIC50 ([4]; cho): 8.2
3 | COc1cc(F)cc2c1c(NS(=O)(=O)c1ccc(Cl)s1)nn2Cc1cccc(CNC(C)=O)c1 | 4.1 | ≥ 0.161 | – | 0.0398 | 1 | –
4 | CC(=O)NCc1cccc(Cn2nc(NS(=O)(=O)c3ccc(Cl)s3)c3c(CO)cccc32)c1 | 2.6 | ≥ 0.113 | 5.66 | 0.00631 | 1 | –
5 | COc1cccc2c1c(NS(=O)(=O)c1ccc(Cl)s1)nn2Cc1cccc(CNC(=O)C2COC2)c1 | 4 | ≥ 0.173 | – | 0.02 | 1 | –
6 | COc1cccc2c1c(NS(=O)(=O)c1ccc(Cl)s1)nn2Cc1cccc(CNC(C)=O)c1 | 4.1 | ≥ 0.124 | 6.6 | – | – | fraction unbound [6]: 0.005; bioavailability [7]: 49%; Vd [8]: 3.2 L/kg
7 | COc1cccc2c1c(NS(=O)(=O)c1ccc(Cl)s1)nn2Cc1cccc(CNC(=O)C2CCOCC2)c1 | 4.4 | ≥ 0.193 | – | 0.0316 | 0.501 | –
8 | CC(=O)NCc1cccc(Cn2nc(NS(=O)(=O)c3ccc(Cl)s3)c3c(Cl)cccc32)c1 | 3.8 | ≥ 0.226 | 6.03 | 0.0316 | 6.31 | –
9 | COc1cccc2c1c(NS(=O)(=O)c1ccc(C)c(F)c1)nn2Cc1cccc(CNC(=O)C(C)(C)O)c1 | 4.5 | 0.036 (≈ 66.6 µM) | 7.26 | 0.0158 | 1.26 | –
10 | COc1cccc2c1c(NS(=O)(=O)c1ccc(Cl)s1)nn2Cc1cc(CNC(C)=O)ccn1 | 2.6 | ≥ 0.141 | – | 0.158 | > 10 | –
11 | CN[C@H](C)C(=O)NCc1cccc(Cn2nc(NS(=O)(=O)c3ccc(Cl)s3)c3c(OC)cccc32)c1 | 3.1 | 0.191 (≈ 348 µM) | – | 0.0158 | 0.2 | bioavailability [9]: 19%; clearance (in vivo [10]): 1.02 L/h/kg; Vd [11]: 0.79 L/kg; half-life (in vivo [12]): 5.9 h; fraction unbound [6]: 0.054; clearance (in vivo [13]): 1.02 L/h/kg; bioavailability [7]: 81%; half-life (in vivo [14]): 0.8 h; Vd [8]: 6 L/kg
12 | COc1cccc2c1c(NS(=O)(=O)c1ccc(Cl)s1)nn2Cc1cccc(CNC(=O)C2CCCO2)c1 (stereo not drawn) | 4.9 | ≥ 0.153 | – | 0.0398 | 0.794 | –
13 | COc1cccc2c1c(NS(=O)(=O)c1cccc(Cl)c1)nn2Cc1cccc(CNC(=O)C(C)(C)O)c1 | 4.5 | ≥ 0.198 | 7.06 | 0.0501 | – | –
14 | COc1cccc2c1c(NS(=O)(=O)c1ccc(Cl)s1)nn2Cc1cccc(CNC(C)=O)n1 | 3 | ≥ 0.182 | – | 0.126 | – | –
15 | COc1ccc(F)c2c1c(NS(=O)(=O)c1ccc(Cl)s1)nn2Cc1cccc(CNC(C)=O)c1 | 4 | ≥ 0.177 | – | 0.0794 | – | –
16 | COc1cccc2c1c(NS(=O)(=O)c1ccc(Cl)c(Cl)c1)nn2Cc1cccc(CNC(=O)C(C)(C)O)c1 | 5.1 | 0.076 (≈ 132 µM) | 6.76 | 0.398 | – | –
17 | COc1cccc2c1c(NS(=O)(=O)c1ccc(Cl)s1)nn2Cc1cccc(CNC(=O)[C@@H]2COCCN2)c1 | 3.9 | ≥ 0.212 | – | 0.0158 | 0.0794 | bioavailability [9]: 32%; clearance (in vivo [10]): 1.08 L/h/kg; Vd [11]: 0.78 L/kg; half-life (in vivo [12]): 2.6 h; fraction unbound [6]: 0.018; clearance (in vivo [13]): 2.46 L/h/kg; bioavailability [7]: 39%; half-life (in vivo [14]): 1.2 h; Vd [8]: 3 L/kg
18 | COc1cccc2c1c(NS(=O)(=O)c1ccc(Cl)s1)nn2Cc1cccc(CNC(=O)[C@H]2COCCN2)c1 | 3.9 | ≥ 0.25 | – | 0.0251 | 0.562 | –

Row | Compound | chromatographic logD [1] | solubility kinetic [2] [mg/mL] | pKa [3] | IC50 [4] [µM] | Kb [5] [µM] | also measured
19 | COc1c(F)ccc2c1c(NS(=O)(=O)c1ccc(Cl)s1)nn2Cc1cccc(CNC(=O)C(C)(C)O)c1 | 4.1 | ≥ 0.174 | – | 0.0398 | 0.631 | –
20 | COc1cccc2c1c(NS(=O)(=O)c1ccc(Cl)s1)nn2Cc1cccc(CNC(=O)C2COCCN2C)c1 (single isomer, unassigned; isomer B) | 4.4 | ≥ 0.18 | – | 0.00631 | 0.251 | bioavailability [9]: 68%; clearance (in vivo [10]): 1.44 L/h/kg; Vd [11]: 1 L/kg; half-life (in vivo [12]): 2.6 h; fraction unbound [6]: 0.014; clearance (in vivo [13]): 1.32 L/h/kg; half-life (in vivo [14]): 1.3 h; Vd [8]: 5.7 L/kg
21 | COc1ccc(COc2nc(Br)cnc2NS(=O)(=O)c2ccc(C)cc2)cc1OCCN(C)C | 2.9 | – | – | – | – | –
22 | CC(=O)NCc1cccc(Cn2nc(NS(=O)(=O)c3ccc(Cl)s3)c3c(C(C)(C)O)cccc32)c1 | 2.9 | ≥ 0.159 | 5.46 | 0.1 | – | –
23 | CC(=O)NCc1cccc(Cn2nc(NS(=O)(=O)c3ccc(Cl)s3)c3c(C(C)=O)cccc32)c1 | 4.8 | 0.057 (≈ 110 µM) | – | 0.1 | – | –
24 | COc1cccc2c1c(NS(=O)(=O)c1ccc(Cl)s1)nn2Cc1cccc(CNC2COC2)c1 | 4.3 | 0.122 (≈ 235 µM) | – | 0.251 | – | –
25 | CC(=O)NCc1cccc(Cn2nc(NS(=O)(=O)c3ccc(Cl)s3)c3c(F)cccc32)c1 | 3 | ≥ 0.139 | 5.62 | 0.0794 | 5.01 | –
26 | COc1cccc2c1c(NS(=O)(=O)c1ccc(Cl)s1)nn2Cc1ccnc(CNC(C)=O)c1 | 2.5 | ≥ 0.161 | – | 0.1 | – | –
27 | CC(=O)NCc1cccc(Cn2nc(NS(=O)(=O)c3ccc(Cl)s3)c3ccccc32)c1 | 3.3 | ≥ 0.117 | 5.93 | 0.251 | – | –
28 | COc1cccc2c1c(NS(=O)(=O)c1ccc(Cl)s1)nn2Cc1cccc(CNC(=O)C(C)(C)N)c1 | 3.3 | ≥ 0.18 | – | 0.0158 | 0.141 | bioavailability [9]: 29%; clearance (in vivo [10]): 0.9 L/h/kg; Vd [11]: 0.84 L/kg; half-life (in vivo [12]): 2.4 h; fraction unbound [6]: 0.04; clearance (in vivo [13]): 1.08 L/h/kg; half-life (in vivo [14]): 1.3 h; Vd [8]: 5 L/kg
29 | CC(=O)NCc1cccc(Cn2nc(NS(=O)(=O)c3ccc(Cl)s3)c3c(O)cccc32)c1 | 2.9 | ≥ 0.166 | 6.12 | 0.0126 | 0.794 | bioavailability [9]: 12%; clearance (in vivo [10]): 1.14 L/h/kg; Vd [11]: 1.2 L/kg; half-life (in vivo [14]): 1.2 h
30 | COc1c(F)ccc2c1c(NS(=O)(=O)c1ccc(Cl)s1)nn2Cc1cccc(CNC(C)=O)c1 | 4.1 | ≥ 0.199 | – | 0.0126 | 3.16 | –
31 | COc1cccc2c1c(NS(=O)(=O)c1ccc(Cl)s1)nn2Cc1cccc(CNC(=O)C2CCO2)c1 (stereo not drawn) | 4.5 | 0.124 (≈ 227 µM) | – | 0.0316 | – | –
32 | COc1cccc2c1c(NS(=O)(=O)c1cccc(Cl)c1Cl)nn2Cc1cccc(CNC(=O)C(C)(C)O)c1 | 4.7 | 0.157 (≈ 272 µM) | 6.82 | 0.398 | – | –
33 | CC(=O)NCc1cccc(Cn2nc(NS(=O)(=O)c3ccc(Cl)s3)c3c(C(F)F)cccc32)c1 | 3.7 | ≥ 0.188 | 5.6 | 0.1 | 7.94 | –
34 | CC(=O)NCc1cccc(Cn2nc(NS(=O)(=O)c3ccc(Cl)s3)c3c(C(C)O)cccc32)c1 (stereo not drawn) | 2.7 | ≥ 0.208 | 5.62 | 0.02 | 0.501 | bioavailability [9]: 35%; clearance (in vivo [10]): 0.78 L/h/kg; Vd [11]: 3.5 L/kg; half-life (in vivo [14]): 3.7 h
35 | O=C([C@H]1CCCCN1)N1CCN(c2nc(NCc3ccc(Cl)cc3Cl)c3cccnc3n2)CC1 | 2.9 | – | – | – | – | –
